According to ChEMBL document CHEMBL3120102, “Structure-based design, synthesis and biological evaluation of novel anthra[1,2-d]imidazole-6,11-dione homologues as potential antitumor agents” (2013):

Experiments:
Type in all cases: functional
[1] = test system: MDA-MB-468; experiment: Cytotoxicity against human MDA-MB-468 cells assessed as growth inhibition after 48 hrs by SRB assay
Outline: (§1)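 NCI 60-cell-line screen, five-dose stage: each cell line exposed for 48 h to five concentrations spanning five log steps; cellular protein measured by sulforhodamine B colorimetry. A time-zero cell control and plates without drug are used to derive GI50, TGI and LC50 from log-concentration dose-response curves.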

[2] = test system: MDA-MB-231; experiment: Cytotoxicity against human MDA-MB-231 cells assessed as growth inhibition after 48 hrs by SRB assay; outline: as §1
[3] = test system: MCF7; experiment: Cytotoxicity against human MCF7 cells assessed as growth inhibition after 48 hrs by SRB assay; outline: as §1
[4] = test system: A498; experiment: Cytotoxicity against human A498 cells assessed as growth inhibition after 48 hrs by SRB assay
Outline: (§2)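 NCI 60-cell-line five-dose screen at […]. Drug exposure was 48 h, followed by sulforhodamine B protein staining. GI50, TGI and LC50 were calculated against a time-zero control and untreated plates, with dose–response curves plotted from log10 concentration.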

[5] = test system: SK-OV-3; experiment: Cytotoxicity against human SKOV3 cells assessed as growth inhibition after 48 hrs by SRB assay; outline: as §1
[6] = (§3) Cytotoxicity against human OVCAR5 cells assessed as growth inhibition after 48 hrs by SRB assay; conditions: OVCAR-5, 48 h; outline: as §1
[7] = test system: OVCAR-5; experiment: as §3; outline: as §1
[8] = test system: OVCAR-3; experiment: Cytotoxicity against human OVCAR3 cells assessed as growth inhibition after 48 hrs by SRB assay; outline: as §1
[9] = (§4) Cytotoxicity against human OVCAR4 cells assessed as growth inhibition after 48 hrs by SRB assay; conditions: OVCAR-4, 48 h; outline: as §1
[10] = test system: OVCAR-4; experiment: as §4; outline: as §1
[11] = test system: IGROV-1; experiment: Cytotoxicity against human IGROV1 cells assessed as growth inhibition after 48 hrs by SRB assay; outline: as §2
[12] = test system: MDA-MB-435; experiment: Cytotoxicity against human MDA-MB-435 cells assessed as growth inhibition after 48 hrs by SRB assay; outline: as §1
[13] = test system: M14; experiment: Cytotoxicity against human M14 cells assessed as growth inhibition after 48 hrs by SRB assay; outline: as §2
[14] = test system: Malme-3M; experiment: Cytotoxicity against human MALME-3M cells assessed as growth inhibition after 48 hrs by SRB assay; outline: as §2
[15] = test system: LOX IMVI; experiment: Cytotoxicity against human LOXIMVI cells assessed as growth inhibition after 48 hrs by SRB assay; outline: as §2
[16] = test system: SNB-19; experiment: Cytotoxicity against human SNB19 cells assessed as growth inhibition after 48 hrs by SRB assay
Outline: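 NCI 60-cell-line screen, two stages. Five-dose testing at […]. Cellular protein measured by sulforhodamine B colorimetry after 48 h drug exposure. A time-zero control and drug-free plates are used to derive GI50, TGI and LC50 from dose-response curves plotted as log10 concentration per cell line.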

[17] = test system: SF-268; experiment: Cytotoxicity against human SF268 cells assessed as growth inhibition after 48 hrs by SRB assay; outline: as §1
[18] = test system: KM12; experiment: Cytotoxicity against human KM12 cells assessed as growth inhibition after 48 hrs by SRB assay; outline: as §2
[19] = test system: HCT-15; experiment: Cytotoxicity against human HCT15 cells assessed as growth inhibition after 48 hrs by SRB assay; outline: as §2
[20] = test system: HCT-116; experiment: Cytotoxicity against human HCT116 cells assessed as growth inhibition after 48 hrs by SRB assay; outline: as §2
[21] = test system: COLO 205; experiment: Cytotoxicity against human COLO205 cells assessed as growth inhibition after 48 hrs by SRB assay; outline: as §2
[22] = test system: NCI-H322M; experiment: Cytotoxicity against human NCI-H322M cells assessed as growth inhibition after 48 hrs by SRB assay; outline: as §1
[23] = test system: HOP-62; experiment: Cytotoxicity against human HOP62 cells assessed as growth inhibition after 48 hrs by SRB assay; outline: as §2
[24] = test system: CCRF-CEM; experiment: Cytotoxicity against human CCRF-CEM cells assessed as growth inhibition after 48 hrs by SRB assay; outline: as §2
[25] = test system: CAKI-1; experiment: Cytotoxicity against human CAKI-1 cells assessed as cell growth at 10 uM after 48 hrs by SRB assay; conditions: CAKI-1, 48 h, read-out: Activity
[26] = test system: HT-29; experiment: Cytotoxicity against human HT-29 cells assessed as cell growth at 10 uM after 48 hrs by SRB assay; conditions: HT-29, 48 h, read-out: Activity

SMILES: CCCSc1nc2ccc3c(c2[nH]1)C(=O)c1ccccc1C3=O
- growth inhibition (GI) [1]: Dose-dependent effect
- GI50 ([1]; MDA-MB-468, 48 h): 6.38 µM
- LC50 ([1]; MDA-MB-468, 48 h): > 100 µM
- TGI ([1]; MDA-MB-468, 48 h): > 100 µM
- growth inhibition (GI) [2]: Dose-dependent effect
- GI50 ([2]; MDA-MB-231, 48 h): 5.14 µM
- LC50 ([2]; MDA-MB-231, 48 h): > 100 µM
- TGI ([2]; MDA-MB-231, 48 h): > 100 µM
- growth inhibition (GI) [3]: Dose-dependent effect
- GI50 ([3]; MCF7, 48 h): 57 µM
- LC50 (concentration killing 50% of cells) ([3]; MCF7, 48 h): > 100 µM
- TGI ([3]; MCF7, 48 h): > 100 µM
- growth inhibition (GI) [4]: Dose-dependent effect
- GI50 ([4]; A498, 48 h): 13.9 µM
- TGI ([4]; A498, 48 h): > 100 µM
- CC50 ([4]; A498, 48 h, read-out: LC50 (the source's name)): > 100 µM
- growth inhibition (GI) [5]: Dose-dependent effect
- GI50 ([5]; SK-OV-3, 48 h): 3.22 µM
- LC50 (concentration killing 50% of cells present at time zero) ([5]; SK-OV-3, 48 h): > 100 µM
- TGI ([5]; SK-OV-3, 48 h): 20.5 µM
- GI50 [6]: 58.1 µM
- LC50 [6]: > 100 µM
- TGI [6]: > 100 µM
- growth inhibition (GI) [7]: Dose-dependent effect
- growth inhibition (GI) [8]: Dose-dependent effect
- GI50 ([8]; OVCAR-3, 48 h): 3.97 µM
- LC50 (50% lethal concentration) ([8]; OVCAR-3, 48 h): > 100 µM
- TGI ([8]; OVCAR-3, 48 h): 37.6 µM
- GI50 [9]: 5.05 µM
- LC50 (concentration killing 50% of cells) [9]: > 100 µM
- TGI [9]: > 100 µM
- growth inhibition (GI) [10]: Dose-dependent effect
- growth inhibition (GI) [11]: Dose-dependent effect
- GI50 ([11]; IGROV-1, 48 h): 4.03 µM
- LC50 ([11]; IGROV-1, 48 h): > 100 µM
- TGI ([11]; IGROV-1, 48 h): > 100 µM
- growth inhibition (GI) [12]: Dose-dependent effect
- GI50 ([12]; MDA-MB-435, 48 h): > 100 µM
- LC50 ([12]; MDA-MB-435, 48 h): > 100 µM
- TGI ([12]; MDA-MB-435, 48 h): > 100 µM
- growth inhibition (GI) [13]: Dose-dependent effect
- GI50 ([13]; M14, 48 h): > 100 µM
- LC50 ([13]; M14, 48 h): > 100 µM
- TGI ([13]; M14, 48 h): > 100 µM
- GI50 [14]: 4.27 µM
- TGI [14]: > 100 µM
- growth inhibition (GI) [14]: Dose-dependent effect
- CC50 ([14]; read-out: LC50 (the source's name)): > 100 µM
- GI50 [15]: 3.69 µM
- LC50 [15]: > 100 µM
- TGI [15]: > 100 µM
- growth inhibition (GI) [15]: Dose-dependent effect
- growth inhibition (GI) [16]: Dose-dependent effect
- GI50 ([16]; SNB-19, 48 h): 9.35 µM
- LC50 ([16]; SNB-19, 48 h): > 100 µM
- TGI ([16]; SNB-19, 48 h): > 100 µM
- growth inhibition (GI) [17]: Dose-dependent effect
- GI50 ([17]; SF-268, 48 h): 3.71 µM
- LC50 (concentration killing 50% of cells relative to time zero) ([17]; SF-268, 48 h): > 100 µM
- TGI ([17]; SF-268, 48 h): > 100 µM
- growth inhibition (GI) [18]: Dose-dependent effect
- GI50 ([18]; KM12, 48 h): > 100 µM
- TGI ([18]; KM12, 48 h): > 100 µM
- CC50 ([18]; KM12, 48 h, read-out: LC50 (the source's name)): > 100 µM
- growth inhibition (GI) [19]: Dose-dependent effect
- GI50 ([19]; HCT-15, 48 h): > 100 µM
- LC50 (concentration killing 50% of cells) ([19]; HCT-15, 48 h): > 100 µM
- TGI ([19]; HCT-15, 48 h): > 100 µM
- growth inhibition (GI) [20]: Dose-dependent effect
- GI50 ([20]; HCT-116, 48 h): 3.06 µM
- LC50 ([20]; HCT-116, 48 h): > 100 µM
- TGI ([20]; HCT-116, 48 h): > 100 µM
- growth inhibition (GI) [21]: Dose-dependent effect
- GI50 ([21]; COLO 205, 48 h): > 100 µM
- LC50 ([21]; COLO 205, 48 h): > 100 µM
- TGI ([21]; COLO 205, 48 h): > 100 µM
- GI50 [22]: > 100 µM
- LC50 (concentration killing 50% of cells relative to time zero) [22]: > 100 µM
- TGI [22]: > 100 µM
- growth inhibition (GI) [22]: Dose-dependent effect
- growth inhibition (GI) [23]: Dose-dependent effect
- GI50 ([23]; HOP-62, 48 h): 1940 nM
- LC50 (concentration killing 50% of cells relative to time zero) ([23]; HOP-62, 48 h): 9.36 µM
- TGI ([23]; HOP-62, 48 h): 4.27 µM
- GI50 [24]: > 100 µM
- LC50 [24]: > 100 µM
- TGI [24]: > 100 µM
- growth inhibition (GI) [24]: Dose-dependent effect
- growth at 10 µM [25]: 45.5%
- growth at 10 µM [26]: 75.1%
